Measured values from ChEMBL document CHEMBL1122179, “1-(alkylamino)isochromans: hypotensives with peripheral and central activities” (J Med Chem, 1982).

Legend:
Rattus norvegicus [1] = test: Mean arterial pressure of compound was measured in anesthetized rats at 60 min; assay type: functional, Artery
Procedure, shortened: (§1)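 Female Sprague-Dawley rats (200–300 g), anesthetized iv with α-chloralose (40 mg/kg), urethane (40 mg/kg) and pentobarbital (15 mg/kg). Carotid artery catheter for blood pressure and heart rate, jugular vein for drugs. Test agent given at 1.0 mg/kg iv in 0.1 M citric acid (1 mg/mL). Pressor responses to iv norepinephrine 0.1 μg/kg, phenylephrine 2.5 μg/kg and angiotensin I 0.1 μg/kg were taken before and 15, 30, 45 and 60 min after dosing. Mean ± SEM.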

Rattus norvegicus [2] = test: Pressor effects of intravenous norepinephrine (0.1 ug/kg) was measured in anesthetized rats at 60 min.; assay type: functional; procedure, shortened: as §1
Rattus norvegicus [3] = test: Mean arterial pressure of compound was measured in anesthetized rats at 0 min.; assay type: functional, Artery; procedure, shortened: as §1
Rattus norvegicus [4] = test: Pressor effects of intravenous norepinephrine (0.1 ug/kg) was measured in anesthetized rats at 0 min.; assay type: functional; procedure, shortened: as §1
[5] = target: T1, Adrenergic receptor alpha-1 (Rattus norvegicus, UniProt P15823+P23944+P43140); test: Compound was tested for the inhibition of [3H]prazosin binding alpha-1-adrenergic receptor of crude rat brain membrane.
T1 sequence (P15823 whole entry): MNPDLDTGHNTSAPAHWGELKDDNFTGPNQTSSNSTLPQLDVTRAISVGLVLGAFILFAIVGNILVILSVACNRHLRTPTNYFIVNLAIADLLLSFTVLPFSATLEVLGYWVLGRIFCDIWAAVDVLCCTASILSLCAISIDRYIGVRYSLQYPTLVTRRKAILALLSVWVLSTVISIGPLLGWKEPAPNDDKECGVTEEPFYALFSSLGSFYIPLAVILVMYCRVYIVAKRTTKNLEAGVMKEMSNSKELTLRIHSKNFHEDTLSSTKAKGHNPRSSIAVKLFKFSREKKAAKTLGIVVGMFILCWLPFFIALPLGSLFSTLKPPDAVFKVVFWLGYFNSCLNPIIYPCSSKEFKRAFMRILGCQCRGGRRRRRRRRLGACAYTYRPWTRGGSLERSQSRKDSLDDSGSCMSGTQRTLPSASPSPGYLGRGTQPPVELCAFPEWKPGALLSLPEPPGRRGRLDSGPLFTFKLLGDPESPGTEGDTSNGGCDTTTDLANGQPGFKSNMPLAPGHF
T1 sequence (P23944 whole entry): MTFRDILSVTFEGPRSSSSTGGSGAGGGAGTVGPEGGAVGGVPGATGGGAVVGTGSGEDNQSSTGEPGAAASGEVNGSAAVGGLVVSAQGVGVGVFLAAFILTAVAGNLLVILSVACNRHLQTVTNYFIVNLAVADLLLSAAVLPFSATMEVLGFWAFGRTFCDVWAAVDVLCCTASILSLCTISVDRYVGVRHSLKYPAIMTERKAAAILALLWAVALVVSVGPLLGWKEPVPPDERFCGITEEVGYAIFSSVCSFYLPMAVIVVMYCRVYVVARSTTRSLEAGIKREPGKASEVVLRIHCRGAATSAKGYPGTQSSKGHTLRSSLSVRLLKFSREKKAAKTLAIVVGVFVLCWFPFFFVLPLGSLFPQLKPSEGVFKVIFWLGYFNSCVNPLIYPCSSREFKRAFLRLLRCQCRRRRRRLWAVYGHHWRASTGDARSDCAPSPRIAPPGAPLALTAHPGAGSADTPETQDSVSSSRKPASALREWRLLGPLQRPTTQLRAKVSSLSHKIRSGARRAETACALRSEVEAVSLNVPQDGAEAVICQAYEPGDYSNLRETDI
T1 sequence (P43140 whole entry): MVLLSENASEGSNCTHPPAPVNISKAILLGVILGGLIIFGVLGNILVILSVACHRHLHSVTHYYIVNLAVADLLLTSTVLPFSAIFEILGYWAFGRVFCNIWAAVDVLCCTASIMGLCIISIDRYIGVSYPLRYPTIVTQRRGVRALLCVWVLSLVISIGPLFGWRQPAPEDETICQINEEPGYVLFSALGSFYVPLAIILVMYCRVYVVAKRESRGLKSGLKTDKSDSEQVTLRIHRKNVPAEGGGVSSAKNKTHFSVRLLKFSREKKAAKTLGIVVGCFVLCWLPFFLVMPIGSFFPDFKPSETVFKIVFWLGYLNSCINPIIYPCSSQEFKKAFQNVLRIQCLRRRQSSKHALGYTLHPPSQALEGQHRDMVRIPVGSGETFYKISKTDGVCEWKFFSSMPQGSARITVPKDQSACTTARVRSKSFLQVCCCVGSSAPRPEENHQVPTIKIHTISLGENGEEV

`COc1cc2c(cc1OC)C(CCN1CCN(c3ccc(F)cc3)CC1)OCC2` (stereo not given) showed an MAP (Rattus norvegicus [1]) of 87 mmHg, a Pressor response (Rattus norvegicus [2]) of 7 mmHg and an MAP (Rattus norvegicus [3]) of 105 mmHg. It also gave a Pressor response (Rattus norvegicus [4]) of 19 mmHg and a Ki [5] of 4 nM.
